In one assay the target is T1, Aminopeptidase N (Sus scrofa, UniProt P15145).
T1 sequence (P15145 whole entry): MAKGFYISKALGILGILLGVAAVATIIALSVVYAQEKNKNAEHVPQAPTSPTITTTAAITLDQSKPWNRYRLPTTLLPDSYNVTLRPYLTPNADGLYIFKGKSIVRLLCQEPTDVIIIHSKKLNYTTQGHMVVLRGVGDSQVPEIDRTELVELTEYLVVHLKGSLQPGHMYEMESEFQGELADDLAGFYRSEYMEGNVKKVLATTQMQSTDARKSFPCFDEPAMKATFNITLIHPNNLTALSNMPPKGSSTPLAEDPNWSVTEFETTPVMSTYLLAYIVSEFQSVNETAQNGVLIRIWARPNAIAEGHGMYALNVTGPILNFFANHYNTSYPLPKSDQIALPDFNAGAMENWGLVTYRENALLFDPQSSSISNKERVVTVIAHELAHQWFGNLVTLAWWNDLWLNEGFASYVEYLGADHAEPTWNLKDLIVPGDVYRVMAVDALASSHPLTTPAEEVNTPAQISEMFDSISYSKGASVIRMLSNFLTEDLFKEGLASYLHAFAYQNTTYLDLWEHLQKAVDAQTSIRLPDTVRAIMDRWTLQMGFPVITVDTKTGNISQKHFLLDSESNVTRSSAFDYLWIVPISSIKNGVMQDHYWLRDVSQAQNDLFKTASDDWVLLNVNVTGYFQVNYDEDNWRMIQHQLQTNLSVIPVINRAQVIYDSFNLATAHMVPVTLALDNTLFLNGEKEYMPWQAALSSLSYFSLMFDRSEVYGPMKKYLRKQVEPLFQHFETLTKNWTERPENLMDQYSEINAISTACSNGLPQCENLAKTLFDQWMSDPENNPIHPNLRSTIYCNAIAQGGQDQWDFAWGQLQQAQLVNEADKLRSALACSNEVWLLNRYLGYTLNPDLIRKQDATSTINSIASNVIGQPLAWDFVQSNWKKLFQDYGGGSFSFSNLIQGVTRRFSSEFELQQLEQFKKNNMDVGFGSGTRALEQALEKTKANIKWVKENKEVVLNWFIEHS
Description: Inhibition of Aminopeptidase N activity in pig kidney with 10 nM [3H]Leu-enkephalin as substrate. It is filed as tissue-based. In a few lines: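 Commercial aminopeptidase N, used unpurified. Enzyme preincubated 15 min at 25 °C with or without rising inhibitor concentrations in 50 mM Tris-HCl. [3H]Leu-enkephalin (Km 50 μM) added to 10 nM final. Stopped after 30 min with HCl; tritiated metabolites separated on polystyrene beads. IC50 from log-probit of five concentrations, mean ± SEM of three independent experiments.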

The nature of assay [1]: Inhibition of dipeptidyl amino peptidase activity in rat brain with 10 nM [3H]Leu-enkephalin as substrate. The assay is classed as tissue-based. In a few lines:
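Membrane-bound dipeptidylaminopeptidase purified from rat brain. Preincubated 15 min at 25 °C in 50 mM Tris-HCl with or without inhibitor. […] IC50 by log-probit over five inhibitor concentrations; mean ± SEM, three independent experiments.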

The target in another assay is T2, Neprilysin (Oryctolagus cuniculus, UniProt P08049).
T2 sequence (P08049 whole entry): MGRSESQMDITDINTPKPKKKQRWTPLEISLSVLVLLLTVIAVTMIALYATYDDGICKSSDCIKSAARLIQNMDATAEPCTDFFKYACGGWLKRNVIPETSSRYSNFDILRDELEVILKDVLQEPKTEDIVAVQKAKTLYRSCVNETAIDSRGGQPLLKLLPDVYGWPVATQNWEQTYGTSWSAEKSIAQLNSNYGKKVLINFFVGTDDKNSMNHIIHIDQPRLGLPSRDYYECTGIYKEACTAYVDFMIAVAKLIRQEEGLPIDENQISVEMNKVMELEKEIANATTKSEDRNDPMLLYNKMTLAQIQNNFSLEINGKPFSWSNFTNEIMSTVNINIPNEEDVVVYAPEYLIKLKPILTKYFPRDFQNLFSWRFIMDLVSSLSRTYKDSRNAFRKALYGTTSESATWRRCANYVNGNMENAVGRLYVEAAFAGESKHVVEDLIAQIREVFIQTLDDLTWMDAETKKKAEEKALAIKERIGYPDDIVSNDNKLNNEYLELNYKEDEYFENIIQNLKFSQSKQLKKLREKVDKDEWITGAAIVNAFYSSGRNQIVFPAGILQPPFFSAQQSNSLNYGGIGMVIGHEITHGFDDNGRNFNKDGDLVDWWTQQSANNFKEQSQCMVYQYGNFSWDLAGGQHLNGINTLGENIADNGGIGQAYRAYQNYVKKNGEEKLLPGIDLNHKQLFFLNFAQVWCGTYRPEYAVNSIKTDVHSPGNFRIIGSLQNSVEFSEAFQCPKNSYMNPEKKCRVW
Nature of the assay: Inhibition of neutral endopeptidase activity in rabbit kidney with 20 nM [3H]D-Ala2-Leu-enkephalin as substrate. In a few lines:
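NEP purified to homogeneity from rabbit kidney, 1 pmol/100 μL final, preincubated 15 min at 25 °C in 50 mM Tris-HCl with or without inhibitor. [3H]-D-Ala2-Leu-enkephalin (Km 30 μM) added at 20 nM final. Reaction stopped at 30 min with 0.5 M HCl; products separated on polystyrene beads. IC50 from log-probit of five concentrations, mean ± SEM of three experiments.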

For the next assay, the system named is Mus musculus. Description: Analgesic effect when injected intracerebroventricularly at 50 (microg). The assay is classed as functional. In a few lines:
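Male Swiss mice (23–25 g), icv dose of 50 μg in 10 μL saline, n = 10 per group. Hot plate at 55 ± 0.5 °C; jump latency read 15 min after injection, cutoff 240 s. Compared with vehicle controls by ANOVA and Bonferroni test. % analgesia = (experimental − control latency)/(240 s − control latency).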

A word on the IC50: it is the concentration that gives 50% inhibition. `O=C(O)CNC(=O)C(CC(=O)NO)Cc1ccccc1` (configuration not stated): the IC50 turned out to be 2000 nM against Aminopeptidase N and 21 nM in assay [1].
For the compound `O=C(O)C[C@H](NC(=O)[C@H](CC(=O)NO)Cc1ccccc1)c1ccccc1`, the IC50 against Aminopeptidase N came out at 400 nM; in assay [1], 7.2 nM; on Neprilysin, 3 nM.
The corresponding values for `O=C(O)C[C@H](Cc1ccccc1)NC(=O)[C@H](CC(=O)NO)Cc1ccccc1` are 1430 nM, 28.5 nM and 7.6 nM.
On to `O=C(CC(Cc1ccccc1)C(=O)NCC(Cc1ccccc1)C(=O)O)NO` (configuration not stated), for which the IC50 came out at 71.5 nM at Aminopeptidase N, 2.5 nM in assay [1] and 1.8 nM on Neprilysin. In addition, the Analgesia in the assay with Mus musculus was 39.4%. Further, the Latency time with Mus musculus is recorded as 151.8 s.
Consider `CN(C(=O)C(CC(=O)NO)Cc1ccccc1)C(Cc1ccccc1)C(=O)O` (configuration not stated), for which the IC50 was 120 nM against Aminopeptidase N, 2.3 nM in assay [1] and 150 nM on Neprilysin.
The corresponding values for `O=C(O)CCCCNC(=O)C(CC(=O)NO)Cc1ccccc1` (configuration not stated) are 500 nM, 250 nM and 51.5 nM.
At Aminopeptidase N, `O=C(CC(Cc1ccccc1)C(=O)NC(Cc1ccccc1)C(=O)O)NO` (configuration not stated) returned an IC50 of 130 nM.
`CC(CNC(=O)C(CC(=O)NO)Cc1ccccc1)C(=O)O` (configuration not stated): the values for the IC50 (on Aminopeptidase N; in assay [1]; at Neprilysin) were 360 nM, 23 nM and 2.3 nM, respectively. This compound also showed an Analgesia with Mus musculus of 46.6%. This compound also registered a Latency time with Mus musculus of 162.3 s.
For the compound `O=C(O)CCCNC(=O)C(CC(=O)NO)Cc1ccccc1` (configuration not stated), the IC50 against Aminopeptidase N amounted to 1500 nM; in assay [1], 150 nM; against Neprilysin, 27.5 nM.
Consider `O=C(O)CCNC(=O)C(CC(=O)NO)Cc1ccccc1` (configuration not stated), for which the IC50 worked out at 670 nM at Aminopeptidase N, 36 nM in assay [1] and 2.4 nM on Neprilysin. The compound also showed an Analgesia in the assay with Mus musculus of 21.5%. In the assay on Mus musculus, the Latency time stood at 125.3 s.
The corresponding values for `O=C(O)C[C@H](NC(=O)[C@@H](CC(=O)NO)Cc1ccccc1)c1ccccc1` (racemic) are 32.5 nM, 2.6 nM, 2.9 nM, 62.1% and 184.8 s.
The like results for `O=C(O)C[C@H](Cc1ccccc1)NC(=O)[C@@H](CC(=O)NO)Cc1ccccc1` (racemic) were, in that order, 22.5 nM, 0.46 nM, 3 nM, 68.2% and 193.7 s.
On to `CC(CC(=O)O)NC(=O)C(CC(=O)NO)Cc1ccccc1` (stereo in doubt; 6), for which the results for the 50% inhibitory concentration (IC50) (on Aminopeptidase N; in assay [1]; on Neprilysin) were 445 nM, 10 nM and 2 nM, respectively. The compound further yielded an Analgesia in the assay with Mus musculus of 20.5%. Besides, in the assay with Mus musculus, the Latency time is 124 s.
Turning to `CC(NC(=O)C(CC(=O)NO)Cc1ccccc1)C(C)C(=O)O` (stereo in doubt; 11A), the IC50 in assay [1] was determined as 10.5 nM; on Neprilysin it was 26.5 nM.
The corresponding values for `CC(NC(=O)C(CC(=O)NO)Cc1ccccc1)C(C)C(=O)O` (stereo in doubt; 11B) are 17.5 nM and 13 nM.
With `CC(CC(=O)O)NC(=O)C(CC(=O)NO)Cc1ccccc1` (stereo in doubt; C), the IC50 stood at 350 nM against Aminopeptidase N, 0.9 nM in assay [1] and 1.7 nM against Neprilysin.
In the assay with Mus musculus, `C[C@H](NC(=O)[C@@H](CC(=O)NO)Cc1ccccc1)C(=O)O` [KELATORPHAN] yielded an Analgesia of 50% and a Latency time of 167.2 s.
